{"data": "Measured values pooled from the literature", "MAOB": "Amine oxidase [flavin-containing] B (MAOB, Homo sapiens, UniProt P27338)", "PKN1": "Serine/threonine-protein kinase N1 (PKN1, Homo sapiens, UniProt Q16512)", "CA9": "Carbonic anhydrase 9 (CA9, Homo sapiens, UniProt Q16790)", "GRM1": "Metabotropic glutamate receptor 1 (GRM1, Homo sapiens, UniProt Q13255)", "HRH1": "Histamine H1 receptor (HRH1, Homo sapiens, UniProt P35367)", "PADI4": "Protein-arginine deiminase type-4 (PADI4, Homo sapiens, UniProt Q9UM07)", "note": "Compare with care: the assays were run in different laboratories."}
{"SMILES": "COc1cc([N+](=O)[O-])ccc1NC(=O)c1ccccc1O", "target": "MAOB", "assay": "enzyme activity, inhibitor", "conditions": "1 µM, 20 min", "quantity": "inhibition", "result": "7%"}
{"SMILES": "C=CCn1c(=O)c2cnc(Nc3ccc(N4CCN(C)CC4)cc3)nc2n1-c1cccc(C(C)(C)O)n1", "target": "PKN1", "assay": "enzyme activity, inhibitor", "conditions": "1 µM", "quantity": "activity vs control", "result": "60%"}
{"SMILES": "CC(C)(O)[C@H]1CC[C@H](Nc2ccc3ncc(-c4cccc(C(F)(F)F)c4)n3n2)CC1", "target": "Receptor-interacting serine/threonine-protein kinase 3 (RIPK3, Homo sapiens, UniProt Q9Y572)", "assay": "enzyme activity, inhibitor", "conditions": "1 µM", "quantity": "remaining activity", "result": "80.6%"}
{"SMILES": "O=C(Nc1ccccn1)c1ccc(Cl)cc1", "target": "MAOB", "assay": "enzyme activity, inhibitor", "conditions": "1 µM, 20 min", "quantity": "inhibition", "result": "11%"}
{"SMILES": "O=C(c1ccc(Cl)cc1)N(Cc1ccccc1)C1CCCCC1", "target": "Muscarinic acetylcholine receptor M4 (CHRM4, Homo sapiens, UniProt P08173)", "assay": "cell-free assay", "conditions": "10 µM", "quantity": "inhibition", "result": "7.1%"}
{"SMILES": "CCOC(=O)C1CSc2[nH]c(=O)sc2C1c1cn(-c2ccccc2)nc1-c1ccc(Br)cc1 (stereo not shown)", "target": "CA9", "assay": "enzyme activity, inhibitor", "conditions": "10 µM", "quantity": "inhibition", "result": "80.5%"}
{"SMILES": "O=C(Nc1ccc(N2C(=O)c3ccccc3C2=O)c(Cl)c1)c1ncccc1Cl", "target": "GRM1", "assay": "calcium signal, positive allosteric modulator", "test system": "T-REx-293", "quantity": "Emax", "result": "102%"}
{"SMILES": "CN1CCC(=C2c3ccccc3CCc3ccccc32)CC1", "target": "HRH1", "assay": "binding", "quantity": "koff", "result": "8.33e-05 s⁻¹"}
{"SMILES": "Cc1cc(N)ccc1NC(=O)c1ccccc1", "target": "MAOB", "assay": "enzyme activity, inhibitor", "conditions": "1 µM, 20 min", "quantity": "inhibition", "result": "-2%"}
{"SMILES": "CN1CCN(C2c3ccccc3C=Cc3ccccc32)CC1", "target": "HRH1", "assay": "binding", "quantity": "kon", "result": "117000 M⁻¹ s⁻¹"}
{"SMILES": "N=C(CF)NCCC[C@H](NC(=O)c1ccccc1)c1nn[nH]n1", "target": "PADI4", "assay": "enzyme activity, inhibitor", "quantity": "kinact/KI", "result": "67.5 M⁻¹ s⁻¹"}
{"SMILES": "CCC(=O)N1CCN(c2ccc(-n3c(=O)ccc4cnc5ccc(-c6cnc7ccccc7c6)cc5c43)cc2C(F)(F)F)CC1", "target": "PKN1", "assay": "enzyme activity, inhibitor", "conditions": "1 µM", "quantity": "activity vs control", "result": "97%"}
{"SMILES": "O=C(Nc1ccc([N+](=O)[O-])cc1Cl)c1ccccc1O", "target": "MAOB", "assay": "enzyme activity, inhibitor", "conditions": "1 µM, 20 min", "quantity": "inhibition", "result": "14%"}
{"SMILES": "CN1CCC(C2c3ccccc3CCc3ccccc32)CC1", "target": "HRH1", "assay": "binding", "quantity": "koff", "result": "0.000475 s⁻¹"}
{"SMILES": "N=C(CCl)NCCC[C@H](NC(=O)c1ccc(-c2ccccc2)cc1)c1nn[nH]n1", "target": "PADI4", "assay": "enzyme activity, inhibitor", "quantity": "kinact/KI", "result": "398 M⁻¹ s⁻¹"}
{"SMILES": "CN(C)C1CCN(CC#Cc2nn(C3CCCC3)c3nc(NCc4ccccc4)ncc23)C1 (stereo not shown)", "target": "Tyrosine-protein kinase HCK (HCK, Homo sapiens, UniProt P08631)", "assay": "enzyme activity, inhibitor, FRET", "conditions": "0.1 µM", "quantity": "inhibition", "result": "2%"}
{"SMILES": "Cc1ccc(-c2nn(-c3ccccc3)cc2C2c3sc(=O)[nH]c3SC3C(=O)N(c4ccccc4)C(=O)C32)cc1 (stereo not shown)", "target": "CA9", "assay": "enzyme activity, inhibitor", "conditions": "0.1 µM", "quantity": "inhibition", "result": "39%"}
{"SMILES": "N=C(N)NCCC[C@H](NC(=O)[C@H](Cc1ccccc1)NC(=O)[C@@H](N)Cc1c[nH]cn1)C(=O)N[C@@H](Cc1c[nH]c2ccccc12)C(=O)O", "target": "Melanocortin receptor 5 (Mus musculus, UniProt P41149)", "assay": "cAMP, agonist", "test system": "HEK293", "quantity": "Emax", "result": "85%"}
{"SMILES": "CN(C)CCOC1c2ccccc2CCc2ccccc21", "target": "HRH1", "assay": "binding", "quantity": "koff", "result": "0.00215 s⁻¹"}
{"SMILES": "CC(C)(C)n1nnc([C@H](CCCNC(=N)CF)NC(=O)c2ccccc2C(=O)O)n1", "target": "PADI4", "assay": "enzyme activity, inhibitor", "quantity": "kinact/KI", "result": "432 M⁻¹ s⁻¹"}
{"SMILES": "COc1cc2c(CCNC(C)=O)c[nH]c2cc1O", "target": "Sulfotransferase 1A1 (SULT1A1, Homo sapiens, UniProt P50225)", "assay": "enzyme activity, substrate", "conditions": "pH 7", "quantity": "Km", "result": "8.2 µM"}
{"SMILES": "Cc1ccc2c(=O)c3ccccc3n(CCCN)c2c1C.O=C(O)/C=C\\C(=O)O", "target": "PKN1", "assay": "enzyme activity, inhibitor", "conditions": "1 µM", "quantity": "activity vs control", "result": "64%"}
{"SMILES": "Cc1ccc(C(=O)Nc2ccc([N+](=O)[O-])cc2C(F)(F)F)cc1", "target": "MAOB", "assay": "enzyme activity, inhibitor", "conditions": "1 µM, 20 min", "quantity": "inhibition", "result": "69%"}
{"SMILES": "CCOC(=O)C1CSc2[nH]c(=O)sc2C1c1cn(-c2ccccc2)nc1-c1ccc(C)cc1 (stereo not shown)", "target": "CA9", "assay": "enzyme activity, inhibitor", "conditions": "10 µM", "quantity": "inhibition", "result": "76.9%"}
{"SMILES": "Cc1cccnc1C(=O)Nc1ccc(N2C(=O)c3ccccc3C2=O)c(Cl)c1", "target": "GRM1", "assay": "calcium signal, positive allosteric modulator", "test system": "T-REx-293", "quantity": "Emax", "result": "91%"}
{"SMILES": "CC(C)(C)n1nnc([C@H](CCCNC(=N)CCl)NC(=O)c2ccccc2)n1", "target": "PADI4", "assay": "enzyme activity, inhibitor", "quantity": "kinact/KI", "result": "11.8 M⁻¹ s⁻¹"}
{"SMILES": "COc1cc(NC(C)=O)c(Cl)cc1C(=O)Nc1nccs1", "target": "Endothelin receptor type B (EDNRB, Homo sapiens, UniProt P24530)", "assay": "cell-free assay", "conditions": "10 µM", "quantity": "inhibition", "result": "-13.1%"}
{"SMILES": "O=C(Nc1ccccc1)c1ccccc1O", "target": "MAOB", "assay": "enzyme activity, inhibitor", "conditions": "1 µM, 20 min", "quantity": "inhibition", "result": "5%"}
{"SMILES": "CCOC(=O)C1CSc2[nH]c(=O)sc2C1c1cn(-c2ccccc2)nc1-c1ccc(OC)cc1 (stereo not shown)", "target": "CA9", "assay": "enzyme activity, inhibitor", "conditions": "10 nM", "quantity": "inhibition", "result": "21.5%"}
{"SMILES": "O=[N+]([O-])c1ccc(O[C@H]2O[C@H](CO)[C@@H](O)[C@H](O)[C@@H]2O)cc1", "target": "Beta-mannosidase (Bacteroides thetaiotaomicron, UniProt Q8AAK6)", "assay": "enzyme activity, substrate, absorbance", "conditions": "pH 5.6", "quantity": "Km", "result": "390 µM"}
{"SMILES": "S=C(NCc1ccc2c(c1)OCO2)N1CCN(c2ncnc3c2oc2ccccc23)CC1", "target": "PKN1", "assay": "enzyme activity, inhibitor", "conditions": "1 µM", "quantity": "activity vs control", "result": "98%"}
{"SMILES": "CC(C)(C)n1nnc([C@H](CCCNC(=N)CF)NC(=O)c2ccccc2)n1", "target": "PADI4", "assay": "enzyme activity, inhibitor", "quantity": "kinact/KI", "result": "4.33 M⁻¹ s⁻¹"}
{"SMILES": "Cc1c(Cn2c(C)nc3c(C(=O)O)cc(N4CCOCC4)cc32)cccc1C(F)(F)F", "target": "PKN1", "assay": "enzyme activity, inhibitor", "conditions": "1 µM", "quantity": "activity vs control", "result": "88%"}
{"SMILES": "O=C(Nc1ccc([N+](=O)[O-])cc1Cl)c1ccc2c(c1)OCO2", "target": "MAOB", "assay": "enzyme activity, inhibitor", "conditions": "1 µM, 20 min", "quantity": "inhibition", "result": "62%"}
{"SMILES": "CO[C@H]1C[C@@H]2CC[C@@H](C)[C@@](O)(O2)C(=O)C(=O)N2CCCC[C@H]2C(=O)O[C@H]([C@H](C)C[C@@H]2CC[C@@H](OP(C)(C)=O)[C@H](OC)C2)CC(=O)[C@H](C)/C=C(\\C)[C@@H](O)[C@@H](OC)C(=O)[C@H](C)C[C@H](C)/C=C/C=C/C=C/1C", "target": "PKN1", "assay": "enzyme activity, inhibitor", "conditions": "1 µM", "quantity": "activity vs control", "result": "104%"}
{"SMILES": "N=C(CF)NCCC[C@H](NC(=O)c1ccccc1C(=O)O)c1nn[nH]n1", "target": "PADI4", "assay": "enzyme activity, inhibitor", "quantity": "kinact/KI", "result": "780 M⁻¹ s⁻¹"}
{"SMILES": "CN1CCC(=C(c2ccccc2)c2ccccc2)CC1", "target": "HRH1", "assay": "binding", "quantity": "kon", "result": "2e+06 M⁻¹ s⁻¹"}
{"SMILES": "O=C(Nc1ccc(C(F)(F)F)cc1)c1cc2ccccc2cc1O", "target": "MAOB", "assay": "enzyme activity, inhibitor", "conditions": "1 µM, 20 min", "quantity": "inhibition", "result": "67%"}
{"SMILES": "O=C1NC(=S)C(=Cc2cn(-c3ccccc3)nc2-c2ccc(Br)cc2)S1", "target": "CA9", "assay": "enzyme activity, inhibitor", "conditions": "10 nM", "quantity": "inhibition", "result": "12%"}
{"SMILES": "CC#CC(=O)Nc1cc2c(Nc3ccc(F)c(Cl)c3)ncnc2cn1", "target": "PKN1", "assay": "enzyme activity, inhibitor", "conditions": "1 µM", "quantity": "activity vs control", "result": "81%"}
{"SMILES": "CN(C)CCOC1c2ccccc2C=Cc2ccccc21", "target": "HRH1", "assay": "binding", "quantity": "koff", "result": "0.00015 s⁻¹"}
{"SMILES": "CCOC(=O)C1CSc2[nH]c(=O)sc2C1c1cn(-c2ccccc2)nc1-c1ccccc1 (stereo not shown)", "target": "CA9", "assay": "enzyme activity, inhibitor", "conditions": "10 nM", "quantity": "inhibition", "result": "15.6%"}
{"SMILES": "COc1cc2ncn(-c3cc(OCc4ccccc4C(F)(F)F)c(C(N)=O)s3)c2cc1OC", "target": "PKN1", "assay": "enzyme activity, inhibitor", "conditions": "1 µM", "quantity": "activity vs control", "result": "56%"}
